According to publication PMC9340768 (Journal of Medicinal Chemistry, 2022):
One block for each molecule: values may come before it.

Key:
CD137 [1] = target: T1, CD137 (Homo sapiens, UniProt Q07011+Q96NY8); assay: tumor cell/CD137 reporter coculture assay with other tumor cell lines; type: cell-based
Outline: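 A Jurkat reporter line expressing human CD137 and a CD137-responsive luciferase element was cocultured with 10,000 cells of the indicated tumor line, with or without test compound, for 6 h at 37 °C, 5% CO2. Bio-Glo luciferase reagent was then added and luminescence read. Fold induction was calculated as RLU over background wells without test article.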

[2] = system: human PBMCs cocultured with HT1376; assay: PBMC/HT1376 coculture cytokine secretion assay; type: cell-based; conditions: anti-CD3 stimulated PBMCs with HT1376
Outline: (§1)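 Frozen healthy-donor human PBMCs were thawed, washed in PBS with benzonase and resuspended in RPMI with 10% heat-inactivated FBS, HEPES and glutamine. PBMCs (1 × 10^6/mL) were plated with tumor cells (1 × 10^5/mL) at 10:1, stimulated with soluble anti-CD3 OKT3 (100 ng/mL), and given diluted test compound. Incubation was 2 days at 37 °C, 5% CO2. Supernatant IFNγ and IL-2 were measured by Luminex; four-parameter fit, n = 3.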

CD137 [3] = target: T1, CD137; conditions: cited from earlier work
human CD137 = human CD137 (Homo sapiens, UniProt Q07011); assay: SPR binding to human CD137
[4] = Pharmacokinetics in Sprague-Dawley rats; conditions: rat, in vivo, iv, 2 mg/kg, SD rats, 2 mg/kg IV bolus
CT26-Nectin-4 tumors = assay: CT26-Nectin-4 syngeneic tumor model; type: in vivo, Balb/c mice; conditions: 1 and 5 mg/kg QD IP
[5] = system: human PBMCs cocultured with MC38-Nectin-4; assay: PBMC/MC38-Nectin-4 coculture cytokine secretion assay; type: cell-based; conditions: anti-CD3 stimulated; IFNγ after 48 h
Outline: as §1

MC38-Nectin-4 tumors = assay: CIVO intratumoral microdosing pharmacodynamics; type: in vivo, huCD137 C57Bl/6 mice; conditions: 1.85 μM microdose, 24 h, IHC; compared to vehicle or MMAE injection sites
Outline: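 C57BL/6J-hCD137 mice bearing subcutaneous MC38-Nectin-4 tumors (around 860 mm3; three mice) were anesthetized and microdosed transcutaneously with the CIVO device. Each 2 μL injection held vehicle (25 mM histidine, 10% sucrose pH 7), 120 μM MMAE or 1.85 μM test compound, plus fluorescent tracking microspheres. Tumors were taken 24 h later, formalin-fixed, paraffin-embedded and stained by fluorescent IHC for CD8, GzB and DAPI. CD8+/GzB+ cells were normalized to total CD8+ cells; one-way ANOVA with Dunnett's post-test.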

T1 sequence (Q07011 24-255): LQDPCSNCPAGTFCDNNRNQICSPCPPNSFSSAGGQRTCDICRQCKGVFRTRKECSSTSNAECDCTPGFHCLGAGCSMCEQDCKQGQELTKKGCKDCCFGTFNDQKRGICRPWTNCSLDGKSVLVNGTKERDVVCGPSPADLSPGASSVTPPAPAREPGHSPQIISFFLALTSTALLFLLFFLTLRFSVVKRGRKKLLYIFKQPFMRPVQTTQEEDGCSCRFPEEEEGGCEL
T1 sequence (Q96NY8 32-510): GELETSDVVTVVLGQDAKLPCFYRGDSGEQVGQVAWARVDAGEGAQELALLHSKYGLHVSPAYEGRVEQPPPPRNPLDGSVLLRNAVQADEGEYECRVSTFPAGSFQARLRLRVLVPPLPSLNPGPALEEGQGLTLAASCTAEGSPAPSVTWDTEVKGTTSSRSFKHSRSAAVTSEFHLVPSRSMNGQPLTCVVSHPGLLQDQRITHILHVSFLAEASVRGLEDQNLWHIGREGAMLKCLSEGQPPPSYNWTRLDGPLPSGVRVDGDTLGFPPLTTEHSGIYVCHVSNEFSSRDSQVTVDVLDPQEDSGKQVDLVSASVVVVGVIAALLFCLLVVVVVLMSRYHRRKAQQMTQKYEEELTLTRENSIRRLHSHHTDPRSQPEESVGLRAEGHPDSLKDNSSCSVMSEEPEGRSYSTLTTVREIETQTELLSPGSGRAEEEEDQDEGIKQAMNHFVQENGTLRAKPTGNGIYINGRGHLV

- concentration above which agonism is reduced (hook effect) (CD137 [1]; tumor cell/CD137 reporter coculture): above 300 nM
SMILES: CCCC[C@@H]1NC(=O)[C@H](Cc2ccc(O)cc2)NC(=O)[C@@H]2CCCN2C(=O)[C@H](CC(=O)O)NC(=O)[C@H](C)NC(=O)[C@H](Cc2ccccc2)NC(=O)[C@@H]2CSCCC(=O)N3CN(CN(C3)C(=O)CCSC[C@@H](C(=O)N[C@@H](CNC(=O)CCOCCOCCOCCOCCOCCOCCOCCOCCOCCOCCOCCOCCn3cc(CCC(=O)NCCC(=O)N(C)CC(=O)N(C)CC(=O)N(C)CC(=O)N(C)CC(=O)N(C)CC(=O)N(C)CC(=O)N(C)CC(=O)N(C)CC(=O)N(C)CC(=O)N(C)CC(=O)N[C@H]4CSCCC(=O)N5CN6CN(C5)C(=O)CCSC[C@H](NC(=O)[C@@H](CC(=O)O)NC(=O)[C@H](Cc5cccc7ccccc57)NC(=O)[C@@H]5CCCN5C4=O)C(=O)N[C@@H](CCSC)C(=O)N[C@@H](CCCCNC(=N)N)C(=O)N[C@@H](CC(=O)O)C(=O)N[C@@H](Cc4c[nH]c5ccccc45)C(=O)N[C@@H](CO)C(=O)N[C@@H]([C@@H](C)O)C(=O)N4CCC[C@H]4C(=O)N4C[C@H](O)C[C@H]4C(=O)N[C@@H](Cc4c[nH]c5ccccc45)C(=O)N[C@H](C(N)=O)CSCCC6=O)nn3)C(N)=O)NC1=O)C(=O)CCSC[C@H](NC(=O)[C@H](C)NC(C)=O)C(=O)N[C@@H]([C@@H](C)CC)C(=O)N[C@@H](CCC(=O)O)C(=O)N[C@@H](CCC(=O)O)C(=O)NCC(=O)N[C@@H](CCC(N)=O)C(=O)N[C@@H](Cc1ccc(O)cc1)C(=O)N2 [BCY8854]
- CD137 agonism in coculture with MC38-Nectin-4 or parental MC38 (CD137 [1]; 6 h treatment, Jurkat CD137 reporter): dose-dependent agonism of CD137 was observed only in the presence of the Nectin-4-expressing MC38 clone
- secretion of proinflammatory cytokines IFNγ and IL-2 [2]: dose-dependent increase
- CD137 agonism in coculture with Nectin-4 null PC3 (CD137 [3]): not with a Nectin-4 null PC3 cell line
- CD137 agonism in coculture with HT1376 and NCI-H292 (CD137 [3]; tumor lines endogenously expressing Nectin-4): CD137 agonism was also observed

SMILES: CCCC[C@@H]1NC(=O)[C@H](Cc2ccc(O)cc2)NC(=O)[C@@H]2CCCN2C(=O)[C@H](CC(N)=O)NC(=O)[C@H](C)NC(=O)[C@H](Cc2ccccc2)NC(=O)[C@@H]2CSCCC(=O)N3CN(CN(C3)C(=O)CCSC[C@H](NC(C)=O)C(=O)N[C@@H](CC(C)(C)C)C(=O)N3CCC[C@H]3C(=O)N[C@@H](CCC(=O)O)C(=O)N[C@H](CCCCNC(=O)CCc3cn(CCOCCOCCOCCN(CCOCCOCCOCCC(=O)N[C@H]4CSCCC(=O)N5CN6CN(C5)C(=O)CCSC[C@H](NC(=O)[C@@H](CC(=O)O)NC(=O)[C@H](Cc5cccc7ccccc57)NC(=O)[C@@H]5CCCN5C4=O)C(=O)N[C@@H](CCSC)C(=O)N[C@@H](CCCCNC(=N)N)C(=O)N[C@@H](CC(=O)O)C(=O)N[C@@H](Cc4c[nH]c5ccccc45)C(=O)N[C@@H](CO)C(=O)N[C@@H]([C@@H](C)O)C(=O)N4CCC[C@H]4C(=O)N4C[C@H](O)C[C@H]4C(=O)N[C@@H](Cc4c[nH]c5ccccc45)C(=O)N[C@H](C(N)=O)CSCCC6=O)CCOCCOCCOCCn4cc(CCC(=O)NCCCC[C@H]5NC(=O)[C@H](CCC(=O)O)NC(=O)[C@@H]6CCCN6C(=O)[C@H](CC(C)(C)C)NC(=O)[C@@H](NC(C)=O)CSCCC(=O)N6CN7CN(C6)C(=O)CCSC[C@H](NC(=O)[C@H](Cc6ccc(O)cc6)NC(=O)[C@@H]6CCCN6C5=O)C(=O)N[C@@H](Cc5ccccc5)C(=O)N[C@@H](C)C(=O)N[C@@H](CC(N)=O)C(=O)N5CCC[C@H]5C(=O)N[C@@H](Cc5ccc(O)cc5)C(=O)N[C@@H](CCCC)C(=O)N[C@H](C(N)=O)CSCCC7=O)nn4)nn3)C(=O)N3CCC[C@H]3C(=O)N[C@@H](Cc3ccc(O)cc3)C(=O)N2)C(=O)CCSC[C@@H](C(N)=O)NC1=O [BCY12486]
- Kd (human CD137): ~8 nM

- Kd (human CD137): ~8 nM
SMILES: CCCC[C@@H]1NC(=O)[C@H](Cc2ccc(O)cc2)NC(=O)[C@@H]2CCCN2C(=O)[C@H](CCC(=O)O)NC(=O)[C@H](C)NC(=O)[C@H](Cc2ccccc2)NC(=O)[C@@H]2CSCCC(=O)N3CN(CN(C3)C(=O)CCSC[C@H](NC(C)=O)C(=O)N[C@@H](CC(C)(C)C)C(=O)N3CCC[C@H]3C(=O)N[C@@H](CCC(=O)O)C(=O)N[C@H](CCCCNC(=O)CCc3cn(CCOCCOCCOCCN(CCOCCOCCOCCC(=O)N[C@H]4CSCCC(=O)N5CN6CN(C5)C(=O)CCSC[C@H](NC(=O)[C@@H](CC(=O)O)NC(=O)[C@H](Cc5cccc7ccccc57)NC(=O)[C@@H]5CCCN5C4=O)C(=O)N[C@@H](CCSC)C(=O)N[C@@H](CCCCNC(=N)N)C(=O)N[C@@H](CC(=O)O)C(=O)N[C@@H](Cc4c[nH]c5ccccc45)C(=O)N[C@@H](CO)C(=O)N[C@@H]([C@@H](C)O)C(=O)N4CCC[C@H]4C(=O)N4C[C@H](O)C[C@H]4C(=O)N[C@@H](Cc4c[nH]c5ccccc45)C(=O)N[C@H](C(N)=O)CSCCC6=O)CCOCCOCCOCCn4cc(CCC(=O)NCCCC[C@H]5NC(=O)[C@H](CCC(=O)O)NC(=O)[C@@H]6CCCN6C(=O)[C@H](CC(C)(C)C)NC(=O)[C@@H](NC(C)=O)CSCCC(=O)N6CN7CN(C6)C(=O)CCSC[C@H](NC(=O)[C@H](Cc6ccc(O)cc6)NC(=O)[C@@H]6CCCN6C5=O)C(=O)N[C@@H](Cc5ccccc5)C(=O)N[C@@H](C)C(=O)N[C@@H](CCC(=O)O)C(=O)N5CCC[C@H]5C(=O)N[C@@H](Cc5ccc(O)cc5)C(=O)N[C@@H](CCCC)C(=O)N[C@H](C(N)=O)CSCCC7=O)nn4)nn3)C(=O)N3CCC[C@H]3C(=O)N[C@@H](Cc3ccc(O)cc3)C(=O)N2)C(=O)CCSC[C@@H](C(N)=O)NC1=O [BCY12487]

SMILES: CCCC[C@@H]1NC(=O)[C@H](Cc2ccc(O)cc2)NC(=O)[C@@H]2CCCN2C(=O)[C@H](CC(=O)O)NC(=O)[C@H](C)NC(=O)[C@H](Cc2ccccc2)NC(=O)[C@@H]2CSCCC(=O)N3CN(CN(C3)C(=O)CCSC[C@@H](C(=O)N[C@@H](C)C(N)=O)NC1=O)C(=O)CCSC[C@H](NC(C)=O)C(=O)N[C@@H](CC(C)(C)C)C(=O)N1CCC[C@H]1C(=O)N[C@@H](CCC(=O)O)C(=O)N[C@H](CCCCNC(=O)CCc1cn(CCOCCOCCOCCOCCOCCC(=O)N[C@H]3CSCCC(=O)N4CN5CN(C4)C(=O)CCSC[C@H](NC(=O)[C@@H](CC(=O)O)NC(=O)[C@H](Cc4cccc6ccccc46)NC(=O)[C@@H]4CCCN4C3=O)C(=O)N[C@@H](CCSC)C(=O)N[C@@H](CCCCNC(=N)N)C(=O)N[C@@H](CC(=O)O)C(=O)N[C@@H](Cc3c[nH]c4ccccc34)C(=O)N[C@@H](CO)C(=O)N[C@@H]([C@@H](C)O)C(=O)N3CCC[C@H]3C(=O)N3C[C@H](O)C[C@H]3C(=O)N[C@@H](Cc3c[nH]c4ccccc34)C(=O)N[C@H](C(N)=O)CSCCC5=O)nn1)C(=O)N1CCC[C@H]1C(=O)N[C@@H](Cc1ccc(O)cc1)C(=O)N2 [BCY10572]
- secretion of proinflammatory cytokines IFNγ and IL-2 [2]: dose-dependent increase
- clearance ([4]; CL (mL/min/kg)): 18 mL/min/kg
- antitumor activity (CT26-Nectin-4 tumors; huCD137-Balb/c mice): Potent antitumor activity
- antitumor activity (CT26-Nectin-4 tumors; wt Balb/c mice): no BCY10572 antitumor activity

SMILES: CCCC[C@@H]1NC(=O)[C@H](Cc2ccc(O)cc2)NC(=O)[C@@H]2CCCN2C(=O)[C@H](CC(=O)O)NC(=O)[C@H](C)NC(=O)[C@H](Cc2ccccc2)NC(=O)[C@@H]2CSCCC(=O)N3CN(CN(C3)C(=O)CCSC[C@@H](C(=O)N[C@@H](C)C(N)=O)NC1=O)C(=O)CCSC[C@H](NC(=O)[C@H](C)NC(C)=O)C(=O)N[C@@H]([C@@H](C)CC)C(=O)N[C@@H](CCC(=O)O)C(=O)N[C@@H](CCC(=O)O)C(=O)N[C@H](CCCCNC(=O)CCc1cn(CCOCCOCCOCCN(CCOCCOCCOCCC(=O)N[C@H]3CSCCC(=O)N4CN5CN(C4)C(=O)CCSC[C@H](NC(=O)[C@@H](CC(=O)O)NC(=O)[C@H](Cc4cccc6ccccc46)NC(=O)[C@@H]4CCCN4C3=O)C(=O)N[C@@H](CCSC)C(=O)N[C@@H](CCCCNC(=N)N)C(=O)N[C@@H](CC(=O)O)C(=O)N[C@@H](Cc3c[nH]c4ccccc34)C(=O)N[C@@H](CO)C(=O)N[C@@H]([C@@H](C)O)C(=O)N3CCC[C@H]3C(=O)N3C[C@H](O)C[C@H]3C(=O)N[C@@H](Cc3c[nH]c4ccccc34)C(=O)N[C@H](C(N)=O)CSCCC5=O)CCOCCOCCOCCn3cc(CCC(=O)NCCCC[C@H]4NC(=O)[C@H](CCC(=O)O)NC(=O)[C@H](CCC(=O)O)NC(=O)[C@H]([C@@H](C)CC)NC(=O)[C@@H](NC(=O)[C@H](C)NC(C)=O)CSCCC(=O)N5CN6CN(C5)C(=O)CCSC[C@H](NC(=O)[C@H](Cc5ccc(O)cc5)NC(=O)[C@H](CCC(N)=O)NC4=O)C(=O)N[C@@H](Cc4ccccc4)C(=O)N[C@@H](C)C(=O)N[C@@H](CC(=O)O)C(=O)N4CCC[C@H]4C(=O)N[C@@H](Cc4ccc(O)cc4)C(=O)N[C@@H](CCCC)C(=O)N[C@H](C(=O)N[C@@H](C)C(N)=O)CSCCC6=O)nn3)nn1)C(=O)N[C@@H](CCC(N)=O)C(=O)N[C@@H](Cc1ccc(O)cc1)C(=O)N2 [BCY11864]
- secretion of proinflammatory cytokines IFNγ and IL-2 [2]: dose-dependent increase
- functional activity in PBMCs cocultured with MC38-Nectin-4 [5]: functionally active
- proportion of CD8+/GzB+ double positive cells of total CD8+ cells (MC38-Nectin-4 tumors): increase
- half-life ([4]; t½ (h), terminal half-life): 57 min
